The source of these data is ChEMBL document CHEMBL3272177, “Hypolipidemic alkoxybenzoic acids” (1976).

Common to all, as to design: scale not given: the % may be the effect or the level left
The species entered for assay [1] is Rattus norvegicus. Put plainly: Reduction in sterol level in CFE rat […] in serum at 0.1% of diet treated through diet for 6 days relative to control. In kind it is functional. In a few lines: (§1)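 Compound dissolved in methanol-chloroform (1:3 v/v), mixed into ground rat chow at 0.1, 0.05 or 0.025% (w/w), and solvent evaporated; controls received solvent-treated chow. Rats fed ad libitum with water for 6 days, then killed fed and bled. Serum sterols and triglycerides measured by autoanalyzer. Values given as percent of control, mean ± SE; significance by Student's t test.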

Assay [2] is filed under the species Rattus norvegicus. Put plainly: Reduction in sterol level in CFE rat […] in serum at 0.05% of diet treated through diet for 6 days relative to control. In kind it is functional. An outline of the steps: as §1
Assay [3] is filed under the species Rattus norvegicus. Put plainly: Reduction in sterol level in CFE rat […] at 0.025% of diet treated through diet for 6 days relative to control. In kind it is functional, Serum. In a few lines: as §1
For assay [4], the species on record is Rattus norvegicus. Kind of assay: Reduction in triglyceride level in CFE rat […] in serum at 0.1% of diet treated through diet for 6 days relative to control. In kind it is functional. In a few lines: as §1
For assay [5], the species on record is Rattus norvegicus. Kind of assay: Reduction in triglyceride level in CFE rat […] in serum at 0.05% of diet treated through diet for 6 days relative to control. The assay is classed as functional. In a few lines:
as §1

For assay [6], the species on record is Rattus norvegicus. Put plainly: Reduction in triglyceride level in CFE rat […] at 0.025% of diet treated through diet for 6 days relative to control. In kind it is functional, Serum. An outline of the steps: as §1

For `CCCCCCCCCCCCCC#CCOc1ccc(C(=O)O)cc1`, the Activity in the assay listed under Rattus norvegicus [1] was found to be 82%; in the assay filed under Rattus norvegicus [2] it was 88%; in the assay listed under Rattus norvegicus [3], 98%; in the assay listed under Rattus norvegicus [4], 75%; in the assay filed under Rattus norvegicus [5], 65%; in the assay listed under Rattus norvegicus [6], 96%.
Regarding `CCCCCCCCCCCCCCCCOc1c(Br)cc(C(=O)OC)cc1[N+](=O)[O-]`, the Activity worked out at 97% in the assay filed under Rattus norvegicus [1]; 93% in the assay filed under Rattus norvegicus [2]; 93% in the assay listed under Rattus norvegicus [3]; 95% in the assay filed under Rattus norvegicus [4]; 101% in the assay filed under Rattus norvegicus [5]; 113% in the assay listed under Rattus norvegicus [6].
On to `CCCCCCCCCCCC(CCOc1ccc(C(=O)OC)cc1)OS(=O)(=O)c1ccc(C)cc1` (stereo unspecified), for which the Activity is 98% in the assay listed under Rattus norvegicus [1]; 103% in the assay filed under Rattus norvegicus [2]; 102% in the assay listed under Rattus norvegicus [3]; 86% in the assay listed under Rattus norvegicus [4]; 91% in the assay filed under Rattus norvegicus [5]; 91% in the assay filed under Rattus norvegicus [6].
On to `CCCCCCCCCCCCCCCCOc1c(C)cc(C(=O)O)cc1C`, for which the Activity was 97% in the assay filed under Rattus norvegicus [1]; 89% in the assay filed under Rattus norvegicus [2]; 78% in the assay filed under Rattus norvegicus [3]; 82% in the assay filed under Rattus norvegicus [4]; 79% in the assay listed under Rattus norvegicus [5]; 68% in the assay filed under Rattus norvegicus [6].
Regarding `O=C(O)c1ccc(OCC2CCCCCCCCCCC2)cc1`, the Activity in the assay filed under Rattus norvegicus [1] is listed as 101%; in the assay filed under Rattus norvegicus [2] it was 105%; in the assay filed under Rattus norvegicus [3] it was 104%; in the assay listed under Rattus norvegicus [4], 160%; in the assay filed under Rattus norvegicus [5] it was 130%; in the assay listed under Rattus norvegicus [6] it was 123%.
For `CCCCSCCCCCCCCCCCOc1ccc(C(=O)O)cc1`, the Activity is 76% in the assay listed under Rattus norvegicus [1]; 76% in the assay filed under Rattus norvegicus [2]; 70% in the assay listed under Rattus norvegicus [3]; 60% in the assay listed under Rattus norvegicus [4]; 53% in the assay filed under Rattus norvegicus [5]; 60% in the assay listed under Rattus norvegicus [6].
Turning to `CCCC[S+]([O-])CCCCCCCCCCCOc1ccc(C(=O)O)cc1` (stereo unspecified), the Activity in the assay filed under Rattus norvegicus [1] worked out at 102%; in the assay listed under Rattus norvegicus [2], 97%; in the assay listed under Rattus norvegicus [3] it was 102%; in the assay listed under Rattus norvegicus [4], 44%; in the assay listed under Rattus norvegicus [5] it was 54%; in the assay listed under Rattus norvegicus [6], 83%.
Regarding `CC[S+]([O-])CCCCCCCCCCCCCCCCOc1ccc(C(=O)O)cc1` (stereo unspecified), the Activity was found to be 94% in the assay listed under Rattus norvegicus [1]; 81% in the assay listed under Rattus norvegicus [2]; 89% in the assay filed under Rattus norvegicus [3]; 55% in the assay listed under Rattus norvegicus [4]; 80% in the assay filed under Rattus norvegicus [5]; 87% in the assay listed under Rattus norvegicus [6].
In the case of `CCCCCCCCCCCC(C)(C)Oc1ccc(C(=O)O)cc1`, the Activity is given as 83% in the assay listed under Rattus norvegicus [1]; 88% in the assay listed under Rattus norvegicus [2]; 90% in the assay filed under Rattus norvegicus [3]; 63% in the assay filed under Rattus norvegicus [4]; 80% in the assay listed under Rattus norvegicus [5]; 74% in the assay listed under Rattus norvegicus [6].
Take `O=C(O)c1ccc(OCCCCCCCCCCCCCCCOc2ccc(C(=O)O)cc2)cc1`: the Activity amounted to 94% in the assay listed under Rattus norvegicus [1]; 103% in the assay filed under Rattus norvegicus [2]; 97% in the assay filed under Rattus norvegicus [3]; 51% in the assay listed under Rattus norvegicus [4]; 77% in the assay filed under Rattus norvegicus [5]; 64% in the assay listed under Rattus norvegicus [6].
In the case of `CCCCCCCCCCC/C(CCOc1ccc(C(=O)OC)cc1)=N/O`, the Activity in the assay filed under Rattus norvegicus [1] stood at 64%; in the assay listed under Rattus norvegicus [2], 67%; in the assay listed under Rattus norvegicus [3], 74%; in the assay filed under Rattus norvegicus [4], 32%; in the assay listed under Rattus norvegicus [5] it was 43%; in the assay filed under Rattus norvegicus [6], 53%.
`CCSCCCCCCCCCCCOc1ccc(C(=O)OC)cc1`: the Activity in the assay listed under Rattus norvegicus [1] turned out to be 100%; in the assay listed under Rattus norvegicus [2], 100%; in the assay listed under Rattus norvegicus [3], 110%; in the assay listed under Rattus norvegicus [4] it was 65%; in the assay filed under Rattus norvegicus [5] it was 74%; in the assay listed under Rattus norvegicus [6], 71%.
For `O=C(O)c1ccc(OCCCCCCCCCCCCS)cc1`, the Activity is 79% in the assay filed under Rattus norvegicus [1]; 81% in the assay filed under Rattus norvegicus [2]; 88% in the assay filed under Rattus norvegicus [3]; 26% in the assay filed under Rattus norvegicus [4]; 46% in the assay listed under Rattus norvegicus [5]; 61% in the assay listed under Rattus norvegicus [6].
Consider `CC(C)CCCC(C)CCCC(C)CCCC(C)CCOc1ccc(C(=O)O)cc1` (stereo unspecified), for which the Activity was found to be 71% in the assay filed under Rattus norvegicus [1]; 84% in the assay filed under Rattus norvegicus [2]; 87% in the assay filed under Rattus norvegicus [3]; 72% in the assay listed under Rattus norvegicus [4]; 104% in the assay listed under Rattus norvegicus [5]; 110% in the assay filed under Rattus norvegicus [6].
`CCCCS(=O)(=O)CCCCCCCCCCCOc1ccc(C(=O)O)cc1`: the Activity in the assay listed under Rattus norvegicus [1] stood at 94%; in the assay listed under Rattus norvegicus [2], 95%; in the assay listed under Rattus norvegicus [3] it was 91%; in the assay listed under Rattus norvegicus [4], 57%; in the assay listed under Rattus norvegicus [5], 69%; in the assay filed under Rattus norvegicus [6] it was 81%.
`O=C(O)c1ccc(OC2CCCCCCCCCCC2)cc1`: the Activity in the assay filed under Rattus norvegicus [1] turned out to be 86%; in the assay filed under Rattus norvegicus [2], 94%; in the assay filed under Rattus norvegicus [3] it was 87%; in the assay listed under Rattus norvegicus [4], 87%; in the assay filed under Rattus norvegicus [5], 81%; in the assay filed under Rattus norvegicus [6], 97%.
Regarding `CCCCNCCCCCCCCCCCOc1ccc(C(=O)OC)cc1`, the Activity in the assay filed under Rattus norvegicus [1] is 96%; in the assay filed under Rattus norvegicus [2], 95%; in the assay filed under Rattus norvegicus [3], 102%; in the assay filed under Rattus norvegicus [4], 114%; in the assay listed under Rattus norvegicus [5], 88%; in the assay listed under Rattus norvegicus [6], 104%.
In the case of `CCCCCCCCCCCC(S)CCOc1ccc(C(=O)O)cc1` (stereo unspecified), the Activity in the assay filed under Rattus norvegicus [1] amounted to 83%; in the assay filed under Rattus norvegicus [2], 89%; in the assay filed under Rattus norvegicus [3], 94%; in the assay listed under Rattus norvegicus [4] it was 47%; in the assay filed under Rattus norvegicus [5] it was 53%; in the assay filed under Rattus norvegicus [6] it was 76%.
`CCCCCCCCCCCCCCC(C)Oc1ccc(C(=O)O)cc1` (stereo unspecified): the Activity is reported as 84% in the assay filed under Rattus norvegicus [1]; 85% in the assay listed under Rattus norvegicus [2]; 90% in the assay listed under Rattus norvegicus [3]; 70% in the assay listed under Rattus norvegicus [4]; 72% in the assay filed under Rattus norvegicus [5]; 92% in the assay filed under Rattus norvegicus [6].
For the compound `C=CCCCCCCCCCOc1ccc(C(=O)O)cc1`, the Activity in the assay filed under Rattus norvegicus [1] came to 86%; in the assay filed under Rattus norvegicus [2], 99%; in the assay listed under Rattus norvegicus [3] it was 100%; in the assay listed under Rattus norvegicus [4], 60%; in the assay filed under Rattus norvegicus [5], 81%; in the assay listed under Rattus norvegicus [6], 82%.
As to `CCCCCCCCCCCCC/C=C/COc1ccc(C(=O)O)cc1`, the Activity is on record as 81% in the assay listed under Rattus norvegicus [1]; 85% in the assay listed under Rattus norvegicus [2]; 106% in the assay filed under Rattus norvegicus [3]; 46% in the assay filed under Rattus norvegicus [4]; 57% in the assay filed under Rattus norvegicus [5]; 45% in the assay filed under Rattus norvegicus [6].
With `CCCCCCCCCCCCCC#CCOc1ccc(C(=O)OC)cc1`, the Activity in the assay listed under Rattus norvegicus [1] amounted to 89%; in the assay filed under Rattus norvegicus [2], 83%; in the assay filed under Rattus norvegicus [3], 89%; in the assay filed under Rattus norvegicus [4] it was 57%; in the assay listed under Rattus norvegicus [5] it was 66%; in the assay filed under Rattus norvegicus [6], 78%.
As for `O=C(O)CCCCCCCCCCOc1ccc(C(=O)O)cc1`, the Activity was determined as 94% in the assay listed under Rattus norvegicus [1]; 100% in the assay filed under Rattus norvegicus [2]; 96% in the assay listed under Rattus norvegicus [3]; 100% in the assay filed under Rattus norvegicus [4]; 135% in the assay listed under Rattus norvegicus [5]; 118% in the assay listed under Rattus norvegicus [6].
`COC(=O)c1ccc(OCCCCCCCCCCCCl)cc1`: the Activity turned out to be 102% in the assay listed under Rattus norvegicus [1]; 108% in the assay listed under Rattus norvegicus [2]; 110% in the assay listed under Rattus norvegicus [3]; 41% in the assay listed under Rattus norvegicus [4]; 81% in the assay listed under Rattus norvegicus [5]; 94% in the assay listed under Rattus norvegicus [6].
For `COC(=O)c1ccc(OCC2(C34CC5CC(CC(C5)C3)C4)SCCS2)cc1`, the Activity in the assay listed under Rattus norvegicus [1] is 93%; in the assay listed under Rattus norvegicus [2] it was 89%; in the assay filed under Rattus norvegicus [3], 94%; in the assay listed under Rattus norvegicus [4], 112%; in the assay filed under Rattus norvegicus [5], 83%; in the assay filed under Rattus norvegicus [6] it was 94%.
As for `O=C(O)c1ccc(OCCCCCCCCCCCO)cc1`, the Activity in the assay listed under Rattus norvegicus [1] is reported as 113%; in the assay listed under Rattus norvegicus [2], 106%; in the assay listed under Rattus norvegicus [3], 91%; in the assay filed under Rattus norvegicus [4], 81%; in the assay filed under Rattus norvegicus [5], 93%; in the assay filed under Rattus norvegicus [6], 83%.
In the case of `CCCCCCCCCCCC1OC1CCCOc1ccc(C(=O)OC)cc1` (stereo unspecified), the Activity is given as 84% in the assay filed under Rattus norvegicus [1]; 89% in the assay listed under Rattus norvegicus [2]; 103% in the assay listed under Rattus norvegicus [3]; 65% in the assay filed under Rattus norvegicus [4]; 64% in the assay filed under Rattus norvegicus [5]; 74% in the assay filed under Rattus norvegicus [6].
As to `COC(=O)c1ccc(OCCCCCCCCCCCSC#N)cc1`, the Activity in the assay listed under Rattus norvegicus [1] is 160%; in the assay listed under Rattus norvegicus [2], 102%; in the assay listed under Rattus norvegicus [3], 102%; in the assay listed under Rattus norvegicus [4] it was 145%; in the assay listed under Rattus norvegicus [5] it was 94%; in the assay filed under Rattus norvegicus [6], 80%.
As for `CCCCCCCCCCCCCCCCOc1ccc(C(=O)O)cc1`, the Activity is 74% in the assay filed under Rattus norvegicus [1]; 83% in the assay filed under Rattus norvegicus [2]; 89% in the assay listed under Rattus norvegicus [3]; 46% in the assay listed under Rattus norvegicus [4]; 62% in the assay listed under Rattus norvegicus [5]; 58% in the assay listed under Rattus norvegicus [6].
Take `COC(=O)c1ccc(OCCCCCCCCCCCCCCCO)cc1`: the Activity in the assay listed under Rattus norvegicus [1] is on record as 93%; in the assay listed under Rattus norvegicus [2], 98%; in the assay filed under Rattus norvegicus [3], 96%; in the assay filed under Rattus norvegicus [4], 89%; in the assay filed under Rattus norvegicus [5], 104%; in the assay filed under Rattus norvegicus [6] it was 98%.
Consider `COC(=O)c1ccc(OCCCCCCCCCCCSC(C)=O)cc1`, for which the Activity in the assay listed under Rattus norvegicus [1] is recorded as 113%; in the assay listed under Rattus norvegicus [2] it was 98%; in the assay filed under Rattus norvegicus [3] it was 106%; in the assay filed under Rattus norvegicus [4] it was 63%; in the assay listed under Rattus norvegicus [5] it was 88%; in the assay listed under Rattus norvegicus [6] it was 66%.
